Data: ChEMBL document CHEMBL5104115, “Design, synthesis of novel triptolide-glucose conjugates targeting glucose Transporter-1 and their selective antitumor effect” (Eur J Med Chem, 2022)

Tests used:
HT-29 = test: Cytotoxicity against human HT-29 cells incubated for 72 hrs by MTT assay; type: functional, cell-based; details: HT-29, 72 h
Summary of the method: (§1)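 Cells seeded at 4000/well, incubated overnight, then exposed to a range of concentrations, or DMSO vehicle, for 72 h. MTT (5 mg/mL solution) added for 4 h and formazan dissolved in DMSO. Absorbance read at 570 nm, and IC50 derived from the curves. Tumor lines were grown in RPMI 1640; HUVEC, HaCaT and LO2 were grown in DMEM, each with 10% FBS at 37 °C and 5% CO2.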

SW-620 = test: Cytotoxicity against human SW-620 cells incubated for 72 hrs by MTT assay; type: functional, cell-based; details: SW-620, 72 h; summary of the method: as §1
[1] = Cytotoxicity against human HaCaT cells incubated for 72 hrs by MTT assay; type: toxicity, cell-based; summary of the method: as §1
[2] = Octanol-water partition coefficient, logD of the compound in PBS at pH 7.4 by liquid chromatography based mass spectrometric analysis; type: physicochemical
Summary of the method: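 Shake-flask method: 3.0 mg compound dissolved in PBS-saturated n-octanol and rotated 24 h at room temperature. The octanol phase was then mixed with octanol-saturated PBS, rotated another 24 h and centrifuged. Both phases quantified by LC-MS against a standard curve, and log P = log(C octanol/C water).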

HCT-116 = test: Cytotoxicity against human HCT-116 cells incubated for 72 hrs by MTT assay; type: functional, cell-based; details: HCT-116, 72 h; summary of the method: as §1
MDA-MB-231 = test: Cytotoxicity against human MDA-MB-231 cells incubated for 72 hrs by MTT assay; type: functional, cell-based; details: MDA-MB-231, 72 h; summary of the method: as §1
[3] = Cytotoxicity against HUVEC incubated for 72 hrs by MTT assay; type: toxicity, cell-based; details: human, HUVEC cells; summary of the method: as §1
[4] = Cytotoxicity against human L02 cells incubated for 72 hrs by MTT assay; type: toxicity, cell-based; summary of the method: as §1
NCI-H460 = test: Cytotoxicity against human NCI-H460 cells incubated for 72 hrs by MTT assay; type: functional, cell-based; details: NCI-H460, 72 h; summary of the method: as §1
NCI-H1975 [5] = test: Cytotoxicity against human NCI-H1975 cells incubated for 72 hrs by MTT assay; type: functional, cell-based; details: NCI-H1975, 72 h; summary of the method: as §1
NCI-H1975 [6] = test: Antitumor activity against human NCI-H1975 cells xenografted in BALB/c nude mouse assessed as tumor growth inhibition at 15 mg/kg, ip, q3d for 2 weeks relative to control; details: NCI-H1975, 336 h, read-out: TGI

Row | Compound | IC50 (HT-29) | IC50 (SW-620) | IC50 at 72 h [1] | logD [2] | IC50 (HCT-116) | IC50 (MDA-MB-231) | IC50 at 72 h [3] | IC50 at 72 h [4] | IC50 (NCI-H460) | IC50 (NCI-H1975 [5]) | inhibition in vivo at 15 mg/kg (NCI-H1975 [6])
1 | CC(C)[C@]12O[C@H]1[C@@H]1O[C@]13[C@]1(O[C@H]1C[C@H]1C4=C(CC[C@@]13C)C(=O)OC4)[C@@H]2OC(=O)CCC(=O)O[C@@H]1O[C@H](CO)[C@@H](O)[C@H](O)[C@H]1O | 2.89 µM | 5.51 µM | 1.63 µM | -0.558 | 2.35 µM | 2.28 µM | 8.14 µM | 1.38 µM | 2.72 µM | 1.86 µM | –
2 | CC(=O)O[C@H]1C(=O)[C@@]2(C)[C@H]([C@H](OC(=O)c3ccccc3)[C@]3(O)C[C@H](OC(=O)[C@H](O)[C@@H](NC(=O)c4ccccc4)c4ccccc4)C(C)=C1C3(C)C)[C@]1(OC(C)=O)CO[C@@H]1C[C@@H]2O [PACLITAXEL] | – | – | – | – | – | – | – | – | – | – | 56.9%
3 | CC(C)[C@]12O[C@H]1[C@@H]1O[C@]13[C@]1(O[C@H]1C[C@H]1C4=C(CC[C@@]13C)C(=O)OC4)[C@@H]2OC(=O)CCC(=O)O[C@H]1[C@H](O)[C@@H](O)C(O)O[C@@H]1CO (stereo not given in full) | 4.08 µM | 11 µM | 4.75 µM | -0.331 | 4.47 µM | 5.61 µM | 2.36 µM | 1.8 µM | 3.06 µM | 2.51 µM | –
4 | CC(C)[C@]12O[C@H]1[C@@H]1O[C@]13[C@]1(O[C@H]1C[C@H]1C4=C(CC[C@@]13C)C(=O)OC4)[C@@H]2OC(=O)CCC(=O)O[C@H]1O[C@H](CO)[C@@H](O)[C@H](O)[C@H]1O | 5.37 µM | 3.85 µM | 4.29 µM | – | 1.9 µM | 4.42 µM | 5.68 µM | 2.15 µM | 4.08 µM | 3.42 µM | –
